# Results pooled from the literature.
# Target: Proto-oncogene tyrosine-protein kinase ROS (ROS1, Homo sapiens, UniProt P08922)
SMILES,test,conditions,endpoint,result
Cn1cncc1[C@](O)(COc1ccc(C#N)cc1-c1ccc(OC(F)(F)F)cc1)c1ccc(C#N)cc1,"cell-free assay, competition with immobilised ligand",1 µM,remaining binding,89%
C#Cc1n[nH]c2c(-c3cn([C@@H](C)c4ccccn4)c(=O)[nH]c3=O)cc(F)cc12,"enzyme activity, inhibitor",0.1 µM,inhibition,5.1%
Nc1ncc(-c2nc(N3CCOCC3)nc(N3CCOCC3)n2)c(C(F)F)n1,"binding, competition with immobilised ligand",10 µM,remaining binding,54%
O=c1[nH]c2ccccc2n1C1CCN(Cc2ccc(-c3[nH]c4cc5ncnc5cc4nc3-c3ccccc3)cc2)CC1,cell-free assay,0.5 µM,remaining signal,101%
N#CC1(c2ccccn2)CCN(Cc2cc(C(=O)O)c(=O)n3ccccc23)CC1,"cell-free assay, competition with immobilised ligand",1 µM,remaining binding,90%
Cn1cc(-c2cc(F)cc(N3CCn4c(cc5c4CCCC5)C3=O)c2CO)cc(Nc2ccc(N3CCN(C4COC4)CC3)cn2)c1=O,"enzyme activity, inhibitor",0.1 µM,inhibition,10%
Cc1nn(C)cc1-c1nc2c(N3CCN(Cc4ccc(Cl)cc4)CC3)c(Cl)cnc2[nH]1,"binding, competition with immobilised ligand",1 µM,remaining binding,100%
COc1ncccc1-c1cnn2ccc(N3CCN(C(=O)OC(C)C)CC3)nc12,"binding, competition with immobilised ligand",1 µM,remaining binding,100%
